Assay results published in ChEMBL document CHEMBL1154069, “Active site directed docking studies: synthesis and pharmacological evaluation of cis-2,6-dimethyl piperidine sulfonamides as inhibitors of acetylcholinesterase” (Eur J Med Chem, 2009).
Calls of active or inactive are those of the source. No cut-off for these calls is given here.

How the values were obtained:
[1] = target: T1, Acetylcholinesterase (Rattus norvegicus, UniProt P37136); assay: Inhibition of Wistar rat brain homogenate AChE by Ellman's assay
T1 sequence (P37136 whole entry): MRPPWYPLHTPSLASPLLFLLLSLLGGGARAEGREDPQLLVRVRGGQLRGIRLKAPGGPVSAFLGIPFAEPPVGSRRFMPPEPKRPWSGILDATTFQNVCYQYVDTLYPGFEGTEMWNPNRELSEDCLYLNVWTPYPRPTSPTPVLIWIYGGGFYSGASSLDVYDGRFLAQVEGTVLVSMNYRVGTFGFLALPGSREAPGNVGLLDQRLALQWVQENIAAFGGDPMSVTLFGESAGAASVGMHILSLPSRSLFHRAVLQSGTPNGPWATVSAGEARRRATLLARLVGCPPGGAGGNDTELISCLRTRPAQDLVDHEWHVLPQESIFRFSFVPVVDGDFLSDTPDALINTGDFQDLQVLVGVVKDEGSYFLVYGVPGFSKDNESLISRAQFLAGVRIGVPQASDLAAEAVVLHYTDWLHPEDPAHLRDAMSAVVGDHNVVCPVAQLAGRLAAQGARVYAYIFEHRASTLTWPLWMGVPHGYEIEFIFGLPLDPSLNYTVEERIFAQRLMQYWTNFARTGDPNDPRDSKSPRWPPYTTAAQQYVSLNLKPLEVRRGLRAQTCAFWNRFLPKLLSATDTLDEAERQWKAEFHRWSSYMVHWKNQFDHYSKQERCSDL
In short: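 Enzyme from Wistar rat brain homogenised 5 min in 0.1 M KH2PO4 pH 8; protein by Lowry (BSA standard). Inhibitor preincubated 10 min with enzyme, buffer and DTNB before adding acetylthiocholine iodide (fresh, pH 7 phosphate). A412 read every 1 min for 10 min at 37 °C. Activity as percentage of uninhibited enzyme; duplicates, means reported.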

[2] = target: Acetylcholinesterase (Homo sapiens, UniProt P22303); assay: Inhibition of human serum AChE by Ellman's assay
[3] = test system: Rattus norvegicus; assay: Antiamnesic activity against scopolamine-induced acquisition memory loss in rat assessed as times of step-down at 0.1 mg/kg, ip by step-down passive avoidance test; format: functional; details: route intraperitoneal
[4] = test system: Rattus norvegicus; assay: Antiamnesic activity against scopolamine-induced memory loss in rat assessed as basal latency to reach shock free zone 1 at 0.1 mg/kg, ip; format: functional; details: route intraperitoneal
[5] = target: Acetylcholinesterase (Electrophorus electricus, UniProt O42275); assay: Inhibition of electric eel AChE by Ellman's method
In short: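 Commercial electric eel enzyme assayed like rat brain AChE: inhibitor, buffer and DTNB preincubated 10 min, acetylthiocholine iodide added, A412 followed each minute over 10 min at 37 °C. Percentage inhibition versus uninhibited activity at varied concentrations; duplicates averaged. Neostigmine reference 25–500 nM.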

[6] = test system: Rattus norvegicus; assay: Antiamnesic effect against scopolamine-induced memory loss in rat assessed as basal latency to reach shock free zone 2 at 0.1 mg/kg, ip; format: functional; details: route intraperitoneal
[7] = test system: Rattus norvegicus; assay: Antiamnesic activity against scopolamine-induced memory loss in rat assessed as basal latency to reach shock free zone 3 at 0.1 mg/kg, ip; format: functional; details: route intraperitoneal
[8] = test system: Rattus norvegicus; assay: Antiamnesic activity against scopolamine-induced memory loss in rat assessed as reversal of number of mistakes made in 15 min at 0.1 mg/kg, ip; format: functional, organism-based; set-up: dose 0.1 mg/kg

Acetylcholinesterase (Electrophorus electricus, UniProt O42275), sequence (O42275 whole entry): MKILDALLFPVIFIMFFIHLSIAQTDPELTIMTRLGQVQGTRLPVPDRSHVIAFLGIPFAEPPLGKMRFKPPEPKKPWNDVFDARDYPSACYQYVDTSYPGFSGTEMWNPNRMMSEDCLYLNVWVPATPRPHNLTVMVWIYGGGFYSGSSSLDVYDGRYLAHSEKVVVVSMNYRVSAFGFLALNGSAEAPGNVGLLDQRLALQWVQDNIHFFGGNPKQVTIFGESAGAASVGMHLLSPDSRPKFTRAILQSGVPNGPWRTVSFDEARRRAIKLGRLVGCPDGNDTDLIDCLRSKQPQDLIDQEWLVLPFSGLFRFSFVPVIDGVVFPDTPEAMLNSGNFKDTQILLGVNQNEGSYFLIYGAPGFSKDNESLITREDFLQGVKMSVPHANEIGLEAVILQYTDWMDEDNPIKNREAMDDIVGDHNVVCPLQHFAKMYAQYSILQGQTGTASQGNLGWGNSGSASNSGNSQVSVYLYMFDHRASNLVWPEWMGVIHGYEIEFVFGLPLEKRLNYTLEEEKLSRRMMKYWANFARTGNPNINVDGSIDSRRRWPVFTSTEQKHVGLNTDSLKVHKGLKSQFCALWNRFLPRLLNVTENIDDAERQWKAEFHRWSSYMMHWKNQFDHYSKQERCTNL
Acetylcholinesterase (Homo sapiens, UniProt P22303), sequence (P22303 whole entry): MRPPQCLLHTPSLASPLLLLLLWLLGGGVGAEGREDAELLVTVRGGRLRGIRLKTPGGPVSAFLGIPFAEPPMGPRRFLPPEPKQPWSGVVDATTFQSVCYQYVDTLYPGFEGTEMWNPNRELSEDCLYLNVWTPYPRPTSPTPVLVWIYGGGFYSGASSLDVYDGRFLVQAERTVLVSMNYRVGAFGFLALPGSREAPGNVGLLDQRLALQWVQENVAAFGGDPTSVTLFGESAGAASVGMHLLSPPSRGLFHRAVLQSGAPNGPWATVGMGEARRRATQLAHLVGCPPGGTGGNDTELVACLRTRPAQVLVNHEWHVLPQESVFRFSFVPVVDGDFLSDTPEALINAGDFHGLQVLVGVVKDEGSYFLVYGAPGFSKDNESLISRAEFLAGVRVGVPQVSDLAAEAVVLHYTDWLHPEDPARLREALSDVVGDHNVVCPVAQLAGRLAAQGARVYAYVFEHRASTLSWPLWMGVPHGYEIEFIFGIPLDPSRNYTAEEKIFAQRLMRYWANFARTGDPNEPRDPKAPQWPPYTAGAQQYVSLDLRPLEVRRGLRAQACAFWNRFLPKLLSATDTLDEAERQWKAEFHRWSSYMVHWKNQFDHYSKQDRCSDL

In the case of C[C@@H]1CCC[C@H](C)N1S(=O)(=O)c1ccc(Cl)cc1, the IC50 [1] is reported as 0.325 µM, the IC50 [2] is reported as 0.318 µM and the Activity [3] is reported as 3 times. It also gave an Activity [4] of 25 s, an IC50 [5] of 0.312 µM and an Activity [6] of 8 s. The Activity [7] was 5 s.
C[C@@H]1CCC[C@H](C)N1S(=O)(=O)c1ccc(C(C)(C)C)cc1 was tested, and the IC50 [1] was 0.463 µM, the IC50 [2] was 0.458 µM and the Activity [3] was 4 times. It also gave an Activity [4] of 28 s, an IC50 [5] of 0.45 µM and an Activity [6] of 9 s. The Activity [7] was 6 s.
Cc1ccc(S(=O)(=O)N2[C@H](C)CCC[C@@H]2C)cc1 gave an IC50 [1] of 0.362 µM, an IC50 [2] of 0.368 µM and an Activity [3] of 4 times. The Activity [4] was 27 s, the IC50 [5] was 0.365 µM and the Activity [6] was 8 s. For the same molecule, the Activity [7] was 5 s.
C[C@@H]1CCC[C@H](C)N1S(=O)(=O)c1cc(Cl)ccc1Cl showed an IC50 [1] of 0.075 µM, an IC50 [2] of 0.09 µM and an Activity [3] of 2 times. It also gave an Activity [4] of 16 s, an IC50 [5] of 0.081 µM and an Activity [6] of 4 s. For the same molecule, the Activity [7] was 0.8 s and the Activity [8] was “Active”.
Work on C[C@@H]1CCC[C@H](C)N1S(=O)(=O)c1ccc([N+](=O)[O-])cc1 yielded an IC50 [1] of 1.2 µM, an IC50 [2] of 1.15 µM and an Activity [3] of 3 times. It also gave an Activity [4] of 34 s, an IC50 [5] of 1.21 µM and an Activity [6] of 9 s. The Activity [7] was 7 s.
Work on C[C@@H]1CCC[C@H](C)N1S(=O)(=O)c1ccccc1 yielded an IC50 [1] of 0.362 µM, an IC50 [2] of 0.392 µM and an Activity [3] of 4 times. It also gave an Activity [4] of 26 s, an IC50 [5] of 0.388 µM and an Activity [6] of 7 s. It also gave an Activity [7] of 4 s.
With C[C@@H]1CCC[C@H](C)N1S(C)(=O)=O the IC50 [1] was 0.085 µM, the IC50 [2] was 0.075 µM and the Activity [3] was 2 times. For the same molecule, the Activity [4] was 20 s, the IC50 [5] was 0.09 µM and the Activity [6] was 4 s. The Activity [7] was 0.7 s and the Activity [8] was “Active”.
Molecule CN(C)C(=O)Oc1cccc([N+](C)(C)C)c1 [NEOSTIGMINE BROMIDE] has an IC50 [1] of 0.04 µM and an IC50 [5] of 0.053 µM.
C[C@@H]1CCC[C@H](C)N1S(=O)(=O)c1ccccc1[N+](=O)[O-] gave an IC50 [1] of 0.195 µM, an IC50 [2] of 0.185 µM and an Activity [3] of 2 times. It also gave an Activity [4] of 17 s, an IC50 [5] of 0.18 µM and an Activity [6] of 5 s. For the same molecule, the Activity [7] was 0.9 s and the Activity [8] was “Active”.
C[C@@H]1CCC[C@H](C)N1S(=O)(=O)c1cccc([N+](=O)[O-])c1 was tested, and the IC50 [1] was 0.186 µM, the IC50 [2] was 0.192 µM and the Activity [3] was 4 times. The Activity [4] was 22 s, the IC50 [5] was 0.2 µM and the Activity [6] was 6 s. The Activity [7] was 4 s and the Activity [8] was “Active”.
